Results on five compounds are retold here after ChEMBL document CHEMBL5370595, “Development of Iodinated Indocyanine Green Analogs as a Strategy for Targeted Therapy of Liver Cancer” (ACS Med Chem Lett, 2023).

A short description of data set [1]: Drug uptake in human Hep3B cells assessed as increase in mean fluorescence intensity at 10 uM incubated for 1 hr by flow cytometry analysis. Format: ADME, cell-based. Particulars: hep 3b2, 1 h; call rule not given here. In outline:
(§1)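 Flow cytometry of cells exposed to 10 μM compound for 1 h, read as mean fluorescence intensity. Cell lines were OATP1B3-overexpressing HEK-293T (lentiviral transduction, MOI 10), parental HEK-293T, Hep3B, HepG2 and Huh-7.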
In general terms: In flow cytometry, cells or beads pass a laser one at a time.

Data set [2] is described as follows: Drug uptake in parent HEK293T cells assessed as increase in mean fluorescence intensity at 10 uM incubated for 1 hr by flow cytometry analysis. Format: ADME, cell-based. Particulars: human, hek-293t. In outline:
as §1

Data set [3] can be described thus: Drug uptake in human HepG2 cells assessed as increase in mean fluorescence intensity at 10 uM incubated for 1 hr by flow cytometry analysis. Format: ADME, cell-based. To be noted: hepg2, 1 h. The gist of the method: as §1
Data set [4] in a line: Drug uptake in HEK293T cells expressing OATP1B3 assessed as increase in mean fluorescence intensity at 10 uM incubated for 1 hr by flow cytometry analysis. Format: ADME, cell-based. To be noted: human, hek-293t. The gist of the method: as §1
Data set [5] can be described thus: Drug uptake in human Huh-7 cells assessed as increase in mean fluorescence intensity at 10 uM incubated for 1 hr by flow cytometry analysis. Format: ADME, cell-based. To be noted: huh-7, 1 h. The gist of the method: as §1
Data set [6] in a line: Drug uptake in human SH-SY5Y cells assessed as increase in fluorescence signal at 25 uM incubated for 1 hr by flow cytometry based analysis. Format: ADME, cell-based.
A short description of data set [7]: Ratio of drug concentration in athymic nude mouse tumor to liver xenografted with human Hep3B cells assessed as tumor to liver ratio at 2 mg/kg measured after 48 hrs post injection by IVIS Lumina imaging system. Particulars: in vivo. Format: ADME, organism-based. In outline:
(§2)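 Tumor-to-liver ratio was calculated from ex vivo fluorescence of excised tumors and livers at 48 h after 2 mg/kg intravenous dosing in xenograft-bearing female athymic nude mice.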
For orientation: In xenograft studies the graft and the host belong to different species.

Data set [8] in a line: Drug uptake in human HB17 cells assessed as increase in fluorescence signal at 10 to 25 uM incubated for 1 hr by confocal fluorescence microscopy based analysis. Format: ADME, cell-based. To be noted: hb17, 1 h, dose 10-25 µM.
Data set [9] is described as follows: Drug uptake in athymic nude mouse liver xenografted with human Huh-7 cells assessed as increase in liver signal at 2 mg/kg, iv measured after 48 hrs post injection by IVIS Lumina imaging system. Particulars: in vivo. Format: ADME, organism-based. In outline:
(§3)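 Female athymic nude mice bearing Hep3B or Huh-7 tumors received 2 mg/kg intravenously. They were imaged by IVIS at 4, 24 and 48 h. Tumors and livers were excised at 48 h for ex vivo fluorescence, with background taken from the neck signal.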

The nature of data set [10]: Drug uptake in liver of mouse xenografted with HB52 PDX model assessed as increase in fluorescence signal at 10 mg/kg, iv measured after 72 hrs post injection by IVIS Lumina imaging system. Format: ADME, organism-based. Particulars: in vivo. The gist of the method: (§4)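 Mice with orthotopic HB52 or HB66 hepatoblastoma PDX tumors, and non-tumor-bearing mice, received 10 mg/kg intravenously. Tumor growth was followed by MRI. Mice were imaged by IVIS at 24, 48 and 72 h, then tumors, livers and lungs were analysed ex vivo at 72 h, n = 1.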

The nature of data set [11]: Drug uptake in liver of athymic nude mouse xenografted with human Hep3B cells assessed as increase in liver signal at 2 mg/kg, iv measured after 48 hrs post injection by IVIS Lumina imaging system. Format: ADME, organism-based, Hep 3B2. To be noted: in vivo. The gist of the method: as §3
Data set [12] in a line: Drug uptake in human SH-SY5Y cells assessed as increase in fluorescence signal at 10 to 25 uM incubated for 1 hr by confocal fluorescence microscopy based analysis. Format: ADME, cell-based. Particulars: dose 10-25 µM.
The nature of data set [13]: Drug uptake in tumor of athymic nude mouse xenografted with human Hep3B cells assessed as increase in tumor signal at 2 mg/kg, iv measured after 48 hrs post injection by IVIS Lumina imaging system. Format: ADME, organism-based, Neoplasm, Hep 3B2. Particulars: in vivo. The gist of the method: as §3
A short description of data set [14]: Drug uptake in human HB17 cells assessed as increase in fluorescence signal at 25 uM incubated for 1 hr by flow cytometry based analysis. To be noted: hb17, 1 h. Format: ADME, cell-based.
Data set [15] can be described thus: Drug uptake in tumor of mouse xenografted with HB66 PDX model assessed as increase in fluorescence signal at 10 mg/kg, iv measured after 72 hrs post injection by IVIS Lumina imaging system. To be noted: in vivo. Format: ADME, organism-based, Neoplasm. The gist of the method: as §4
The nature of data set [16]: Drug uptake in liver of mouse xenografted with HB66 PDX model assessed as increase in fluorescence signal at 10 mg/kg, iv measured after 72 hrs post injection by IVIS Lumina imaging system. Format: ADME, organism-based. To be noted: in vivo. The gist of the method:
as §4

The nature of data set [17]: Drug uptake in lung of non-tumor bearing mouse assessed as increase in fluorescence signal at 10 mg/kg, iv measured after 72 hrs post injection by IVIS Lumina imaging system. Format: ADME, organism-based. Particulars: in vivo. The gist of the method: as §4
Data set [18] can be described thus: Drug uptake tumor of in athymic nude mouse xenografted with human Huh-7 cells assessed as tumor to background ratio at 2 mg/kg, iv measured after 4 to 48 hrs by IVIS Lumina imaging system. Format: ADME, organism-based, Neoplasm. To be noted: in vivo, time 4-48 hrs.
Data set [19] can be described thus: Drug uptake in human HepG2 cells assessed as increase in fluorescence signal at 10 to 25 uM incubated for 1 hr by confocal fluorescence microscopy based analysis. Format: ADME, cell-based. To be noted: hepg2, 1 h, dose 10-25 µM.
Data set [20] is described as follows: Drug uptake in tumor of mouse xenografted with HB52 PDX model assessed as increase in fluorescence signal at 10 mg/kg, iv measured after 72 hrs post injection by IVIS Lumina imaging system. Format: ADME, organism-based, Neoplasm. Particulars: in vivo. In outline:
as §4

Data set [21] in a line: Drug uptake in human HepG2 cells assessed as increase in fluorescence signal at 25 uM incubated for 1 hr by flow cytometry based analysis. To be noted: hepg2, 1 h. Format: ADME, cell-based.
Data set [22] in a line: Drug uptake in tumor of athymic nude mouse xenografted with human Hep3B cells assessed as tumor to background ratio at 2 mg/kg, iv measured after 4 to 48 hrs by IVIS Lumina imaging system. Format: ADME, organism-based, Neoplasm, Hep 3B2. To be noted: in vivo, time 4-48 hrs.
Data set [23] can be described thus: Ratio of drug concentration in athymic nude mouse tumor to liver xenografted with human Huh-7 cells assessed as tumor to liver ratio at 2 mg/kg measured after 48 hrs post injection by IVIS Lumina imaging system. Particulars: in vivo. Format: ADME, organism-based. The gist of the method:
as §2

Data set [24] is described as follows: Drug uptake in tumor of athymic nude mouse xenografted with human Huh-7 cells assessed as increase in tumor signal at 2 mg/kg, iv measured after 48 hrs post injection by IVIS Lumina imaging system. Format: ADME, organism-based, Neoplasm. Particulars: in vivo. In outline:
as §3

Data set [25] in a line: Drug uptake in HEK293T cells expressing OATP1B3 by DAPI staining based confocal fluorescence microscopy analysis. Format: ADME, cell-based. Particulars: human, hek-293t.
Data set [26] can be described thus: Drug uptake in human HepG2 cells expressing OATP1B3 by DAPI staining based confocal fluorescence microscopy analysis. Format: ADME, cell-based.
Data set [27] is described as follows: Drug uptake in parent HEK293T cells at 10 uM incubated for 1 hr by DAPI staining based flow cytometry analysis. Format: ADME, cell-based. To be noted: human, hek-293t.
A short description of data set [28]: Drug uptake in human HepG2 at 10 uM incubated for 1 hr by DAPI staining based flow cytometry analysis. Format: ADME, cell-based. To be noted: hepg2, 1 h.
A short description of data set [29]: Drug uptake in human Hep3B cells expressing OATP1B3 by DAPI staining based confocal fluorescence microscopy analysis. Format: ADME, cell-based. To be noted: hep 3b2.
Data set [30] in a line: Drug uptake in human Hep3B at 10 uM incubated for 1 hr by DAPI staining based flow cytometry analysis. To be noted: hep 3b2, 1 h. Format: ADME, cell-based.
Data set [31] is described as follows: Drug uptake in HEK293T cells expressing OATP1B3 at 10 uM incubated for 1 hr by DAPI staining based flow cytometry analysis. To be noted: human, hek-293t. Format: ADME, cell-based.
Data set [32] in a line: Drug uptake in parent HEK293T cells by DAPI staining based confocal fluorescence microscopy analysis. To be noted: human, hek-293t. Format: ADME, cell-based.

Structures are written as SMILES.

On to `CC1(C)C(/C=C/C=C/C=C/C=C2/N(CCCCS(=O)(=O)[O-])c3cccc(I)c3C2(C)C)=[N+](CCCCS(=O)(=O)[O-])c2ccc3ccccc3c21.[Na+]`, for which the Drug uptake result in data set [1], in data set [2], in [3], in data set [4] and in data set [5] was “Active” each time.

Take `CC1(C)C(/C=C/C=C/C=C/C=C2/N(CCCCS(=O)(=O)[O-])c3cccc(I)c3C2(C)C)=[N+](CCCCS(=O)(=O)[O-])c2cccc(I)c21.[Na+]`: the Drug uptake result in [1] is reported as “Active”; in [6], “Not Active”; in [2], “Active”; in data set [8], “Active”; in [9], “Active”; in data set [3], “Active”. In addition, the Drug uptake result in [4] is “Active”; in data set [10], “Not Active”; in [5] it was “Active”; in data set [11] it was “Active”; in [12], “Not Active”; in [13] it was “Active”. The Drug uptake entry in [14] is “Active”; in data set [15] it was “Active”; in [16], “Not Active”; in data set [17] it was “Not Active”; in data set [19], “Active”; in data set [20], “Active”. Also, the Drug uptake result in [21] and in data set [24] was “Active” in each case. Besides, the Ratio worked out at 3 in data set [7], 2 in data set [18], 5 in [22] and 2 in [23].

With `CC1(C)C(/C=C/C=C/C=C/C=C2/N(CCCCS(=O)(=O)[O-])c3ccc4ccccc4c3C2(C)C)=[N+](CCCCS(=O)(=O)[O-])c2ccc3ccccc3c21.[Na+]` [INDOCYANINE GREEN], the Drug uptake entry in data set [6] is “Not Active”; in data set [8], “Active”; in data set [25], “Active”; in [26] it was “Active”; in [27] it was “Active”; in [28], “Active”. The Drug uptake result is on record as “Active” in data set [29]; “Active” in data set [30]; “Active” in data set [31]; “Not Active” in [12]; “Active” in [14]; “Active” in data set [32]. In addition, the Drug uptake result in [19] and in data set [21] was “Active” each time. Also, the Ratio in [7] is on record as 3; in [18], 2; in data set [22] it was 2; in data set [23], 2.

Regarding `CC1(C)C(/C=C/C=C/C=C/C=C2/N(CCCCS(=O)(=O)[O-])c3ccc(I)cc3C2(C)C)=[N+](CCCCS(=O)(=O)[O-])c2ccc(I)cc21.[Na+]`, the Drug uptake entry in data set [1], in data set [2], in data set [3], in [4] and in [5] was “Active” in each case.

Regarding `CC1(C)C(/C=C/C=C/C=C/C=C2/N(CCCCS(=O)(=O)[O-])c3cc(I)ccc3C2(C)C)=[N+](CCCCS(=O)(=O)[O-])c2cc(I)ccc21.[Na+]`, the Drug uptake entry in data set [1], in data set [2], in data set [3], in data set [4] and in data set [5] was “Active” each time.
